# Results published in article PMC3902791 (Molecular imaging and biology : MIB : the official …, 2012).
# Like-named read-outs stand apart in the source and are kept apart here.
# Parameters: species or system human
# Outline: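 Organ time–activity curves came from whole-body scan VOI data. These were fitted mono-exponentially in five animals; in the sixth, with two scans, a linear fit to the log values was used. Time-integrated activity coefficients were scaled by the ratio of body-mass-normalised human to CT-derived macaque organ masses. Intestinal values were split in thirds across small intestine, ULI and LLI. Organ doses (mSv/MBq) were computed per animal with the OLINDA/EXM 1.1 adult male model.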
compound,measurement,setting,value
"O=C(O)C[18F] [^18F-FACE, ^18F-fluoroacetate]","Organ dose to adult human model, Lungs","from animal 2, male",0.010 mSv/MBq
same,"Organ dose to adult human model, Muscle","from animal 2, male",0.010 mSv/MBq
same,"Organ dose to adult human model, Osteogenic cells","from animal 2, male",0.014 mSv/MBq
same,"Organ dose to adult human model, Pancreas","from animal 2, male",0.014 mSv/MBq
same,"Organ dose to adult human model, Red marrow","from animal 2, male",0.011 mSv/MBq
same,"Organ dose to adult human model, Skin","from animal 2, male",0.007 mSv/MBq
same,"Organ dose to adult human model, Small intestine","from animal 2, male",0.045 mSv/MBq
same,"Organ dose to adult human model, Spleen","from animal 2, male",0.011 mSv/MBq
same,"Organ dose to adult human model, Stomach wall","from animal 2, male",0.013 mSv/MBq
same,"Organ dose to adult human model, Testes","from animal 2, male",0.009 mSv/MBq
same,"Organ dose to adult human model, Thymus","from animal 2, male",0.010 mSv/MBq
same,"Organ dose to adult human model, Thyroid","from animal 2, male",0.009 mSv/MBq
same,"Organ dose to adult human model, ULI wall (upper large intestine)","from animal 2, male",0.071 mSv/MBq
same,"Organ dose to adult human model, Urinary bladder wall","from animal 2, male",0.015 mSv/MBq
same,"Dose to adult human model, Total body","from animal 3, male",0.012 mSv/MBq
same,"ED effective dose, adult human model","from animal 3, male",0.028 mSv/MBq
same,"EDE effective dose equivalent, adult human model","from animal 3, male",0.030 mSv/MBq
same,"Organ dose to adult human model, Adrenals","from animal 3, male",0.013 mSv/MBq
same,"Organ dose to adult human model, Brain","from animal 3, male",0.009 mSv/MBq
same,"Organ dose to adult human model, Breasts","from animal 3, male",0.008 mSv/MBq
same,"Organ dose to adult human model, Gallbladder wall","from animal 3, male",0.017 mSv/MBq
same,"Organ dose to adult human model, Heart wall","from animal 3, male",0.020 mSv/MBq
same,"Organ dose to adult human model, Kidneys","from animal 3, male",0.034 mSv/MBq
same,"Organ dose to adult human model, LLI wall (lower large intestine)","from animal 3, male",0.120 mSv/MBq
same,"Organ dose to adult human model, Liver","from animal 3, male",0.014 mSv/MBq
same,"Organ dose to adult human model, Lungs","from animal 3, male",0.010 mSv/MBq
same,"Organ dose to adult human model, Muscle","from animal 3, male",0.011 mSv/MBq
same,"Organ dose to adult human model, Osteogenic cells","from animal 3, male",0.016 mSv/MBq
same,"Organ dose to adult human model, Pancreas","from animal 3, male",0.014 mSv/MBq
same,"Organ dose to adult human model, Red marrow","from animal 3, male",0.012 mSv/MBq
same,"Organ dose to adult human model, Skin","from animal 3, male",0.008 mSv/MBq
same,"Organ dose to adult human model, Small intestine","from animal 3, male",0.055 mSv/MBq
same,"Organ dose to adult human model, Spleen","from animal 3, male",0.012 mSv/MBq
same,"Organ dose to adult human model, Stomach wall","from animal 3, male",0.014 mSv/MBq
same,"Organ dose to adult human model, Testes","from animal 3, male",0.010 mSv/MBq
same,"Organ dose to adult human model, Thymus","from animal 3, male",0.010 mSv/MBq
same,"Organ dose to adult human model, Thyroid","from animal 3, male",0.010 mSv/MBq
same,"Organ dose to adult human model, ULI wall (upper large intestine)","from animal 3, male",0.088 mSv/MBq
same,"Organ dose to adult human model, Urinary bladder wall","from animal 3, male",0.017 mSv/MBq
same,"Dose to adult human model, Total body","from animal 4, female",0.008 mSv/MBq
same,"ED effective dose, adult human model","from animal 4, female",0.016 mSv/MBq
same,"EDE effective dose equivalent, adult human model","from animal 4, female",0.019 mSv/MBq
same,"Organ dose to adult human model, Adrenals","from animal 4, female",0.010 mSv/MBq
same,"Organ dose to adult human model, Brain","from animal 4, female",0.005 mSv/MBq
same,"Organ dose to adult human model, Breasts","from animal 4, female",0.005 mSv/MBq
same,"Organ dose to adult human model, Gallbladder wall","from animal 4, female",0.040 mSv/MBq
same,"Organ dose to adult human model, Heart wall","from animal 4, female",0.027 mSv/MBq
same,"Organ dose to adult human model, Kidneys","from animal 4, female",0.026 mSv/MBq
same,"Organ dose to adult human model, LLI wall (lower large intestine)","from animal 4, female",0.060 mSv/MBq
same,"Organ dose to adult human model, Liver","from animal 4, female",0.032 mSv/MBq
same,"Organ dose to adult human model, Lungs","from animal 4, female",0.007 mSv/MBq
same,"Organ dose to adult human model, Muscle","from animal 4, female",0.007 mSv/MBq
same,"Organ dose to adult human model, Osteogenic cells","from animal 4, female",0.010 mSv/MBq
same,"Organ dose to adult human model, Ovaries","from animal 4, female",0.013 mSv/MBq
same,"Organ dose to adult human model, Pancreas","from animal 4, female",0.010 mSv/MBq
same,"Organ dose to adult human model, Red marrow","from animal 4, female",0.007 mSv/MBq
same,"Organ dose to adult human model, Skin","from animal 4, female",0.005 mSv/MBq
same,"Organ dose to adult human model, Small intestine","from animal 4, female",0.029 mSv/MBq
same,"Organ dose to adult human model, Spleen","from animal 4, female",0.008 mSv/MBq
same,"Organ dose to adult human model, Stomach wall","from animal 4, female",0.009 mSv/MBq
same,"Organ dose to adult human model, Thymus","from animal 4, female",0.007 mSv/MBq
same,"Organ dose to adult human model, Thyroid","from animal 4, female",0.006 mSv/MBq
same,"Organ dose to adult human model, ULI wall (upper large intestine)","from animal 4, female",0.045 mSv/MBq
same,"Organ dose to adult human model, Urinary bladder wall","from animal 4, female",0.014 mSv/MBq
same,"Organ dose to adult human model, Uterus","from animal 4, female",0.011 mSv/MBq
same,"Dose to adult human model, Total body","from animal 5, female",0.010 mSv/MBq
same,"ED effective dose, adult human model","from animal 5, female",0.018 mSv/MBq
same,"EDE effective dose equivalent, adult human model","from animal 5, female",0.021 mSv/MBq
same,"Organ dose to adult human model, Adrenals","from animal 5, female",0.012 mSv/MBq
same,"Organ dose to adult human model, Brain","from animal 5, female",0.008 mSv/MBq
same,"Organ dose to adult human model, Breasts","from animal 5, female",0.008 mSv/MBq
same,"Organ dose to adult human model, Gallbladder wall","from animal 5, female",0.036 mSv/MBq
same,"Organ dose to adult human model, Heart wall","from animal 5, female",0.015 mSv/MBq
same,"Organ dose to adult human model, Kidneys","from animal 5, female",0.042 mSv/MBq
same,"Organ dose to adult human model, LLI wall (lower large intestine)","from animal 5, female",0.062 mSv/MBq
same,"Organ dose to adult human model, Liver","from animal 5, female",0.015 mSv/MBq
same,"Organ dose to adult human model, Lungs","from animal 5, female",0.009 mSv/MBq
same,"Organ dose to adult human model, Muscle","from animal 5, female",0.010 mSv/MBq
same,"Organ dose to adult human model, Osteogenic cells","from animal 5, female",0.014 mSv/MBq
same,"Organ dose to adult human model, Ovaries","from animal 5, female",0.017 mSv/MBq
same,"Organ dose to adult human model, Pancreas","from animal 5, female",0.013 mSv/MBq
same,"Organ dose to adult human model, Red marrow","from animal 5, female",0.010 mSv/MBq
same,"Organ dose to adult human model, Skin","from animal 5, female",0.007 mSv/MBq
same,"Organ dose to adult human model, Small intestine","from animal 5, female",0.031 mSv/MBq
same,"Organ dose to adult human model, Spleen","from animal 5, female",0.011 mSv/MBq
same,"Organ dose to adult human model, Stomach wall","from animal 5, female",0.012 mSv/MBq
same,"Organ dose to adult human model, Thymus","from animal 5, female",0.009 mSv/MBq
same,"Organ dose to adult human model, Thyroid","from animal 5, female",0.009 mSv/MBq
same,"Organ dose to adult human model, ULI wall (upper large intestine)","from animal 5, female",0.047 mSv/MBq
same,"Organ dose to adult human model, Urinary bladder wall","from animal 5, female",0.017 mSv/MBq
same,"Organ dose to adult human model, Uterus","from animal 5, female",0.014 mSv/MBq
same,"Dose to adult human model, Total body","from animal 6, female",0.012 mSv/MBq
same,"ED effective dose, adult human model","from animal 6, female",0.018 mSv/MBq
same,"EDE effective dose equivalent, adult human model","from animal 6, female",0.019 mSv/MBq
same,"Organ dose to adult human model, Adrenals","from animal 6, female",0.013 mSv/MBq
same,"Organ dose to adult human model, Brain","from animal 6, female",0.010 mSv/MBq
same,"Organ dose to adult human model, Breasts","from animal 6, female",0.009 mSv/MBq
same,"Organ dose to adult human model, Gallbladder wall","from animal 6, female",0.016 mSv/MBq
same,"Organ dose to adult human model, Heart wall","from animal 6, female",0.017 mSv/MBq
same,"Organ dose to adult human model, Kidneys","from animal 6, female",0.026 mSv/MBq
same,"Organ dose to adult human model, LLI wall (lower large intestine)","from animal 6, female",0.052 mSv/MBq
same,"Organ dose to adult human model, Liver","from animal 6, female",0.017 mSv/MBq
same,"Organ dose to adult human model, Lungs","from animal 6, female",0.011 mSv/MBq
same,"Organ dose to adult human model, Muscle","from animal 6, female",0.011 mSv/MBq
same,"Organ dose to adult human model, Osteogenic cells","from animal 6, female",0.017 mSv/MBq
same,"Organ dose to adult human model, Ovaries","from animal 6, female",0.018 mSv/MBq
same,"Organ dose to adult human model, Pancreas","from animal 6, female",0.014 mSv/MBq
same,"Organ dose to adult human model, Red marrow","from animal 6, female",0.011 mSv/MBq
same,"Organ dose to adult human model, Skin","from animal 6, female",0.009 mSv/MBq
same,"Organ dose to adult human model, Small intestine","from animal 6, female",0.029 mSv/MBq
same,"Organ dose to adult human model, Spleen","from animal 6, female",0.013 mSv/MBq
same,"Organ dose to adult human model, Stomach wall","from animal 6, female",0.013 mSv/MBq
same,"Organ dose to adult human model, Thymus","from animal 6, female",0.011 mSv/MBq
same,"Organ dose to adult human model, Thyroid","from animal 6, female",0.011 mSv/MBq
same,"Organ dose to adult human model, ULI wall (upper large intestine)","from animal 6, female",0.040 mSv/MBq
same,"Organ dose to adult human model, Urinary bladder wall","from animal 6, female",0.021 mSv/MBq
same,"Organ dose to adult human model, Uterus","from animal 6, female",0.016 mSv/MBq
